In ChEMBL document CHEMBL1147184, “Design and synthesis of long-acting inhibitors of dipeptidyl peptidase IV” (Bioorg Med Chem, 2007):
Calls of active or inactive are those of the source. The rule behind the calls is not given here.

Columns and labels:
[1] = Drug level in blood of Sprague-Dawley rat at 1 mg/kg, po after 0.25 hrs in absence of glucuronidase; type: ADME, organism-based; design: dose 1 mg/kg, route oral; conditions: read-out: Drug uptake
Method in brief: (§1)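 Male SD rats, fasted 24 h, given a single oral dose of 1 mg/kg as a solution in 0.5% methylcellulose. Blood drawn from the jugular vein. Plasma protein precipitated with acetonitrile, supernatant evaporated and reconstituted in mobile phase, then analysed by LC/MS/MS with no β-glucuronidase/arylsulfatase step.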

[2] = Drug level in blood of Sprague-Dawley rat at 1 mg/kg, po after 2 hrs in absence of glucuronidase; type: ADME, organism-based; design: dose 1 mg/kg, route oral; conditions: read-out: Drug uptake; method in brief: as §1
[3] = Stability in Tris buffer at pH 7.4; type: physicochemical
Method in brief: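 Compound at 1 mg/mL in 100 mM Tris buffer, pH 7.4, held at room temperature. Remaining parent measured by LC/MS peak area at 0, 2, 6 and 24 h. Half-life obtained from a linear first-order fit of log(peak area/time-zero area) against time.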

Rattus norvegicus [4] = assay: Ex vivo inhibition of DPP4 in Sprague-Dawley rat plasma at 1 mg/kg, po after 6 hrs; type: functional
Method in brief: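 Male SD rats, 6–7 weeks old, fasted at least 8 h, given a single oral dose of 1 mg/kg in 0.5% methylcellulose. Jugular blood taken before dosing and up to 10 h after. Plasma mixed 1:1 with 60 µM Gly-Pro-AMC. Initial rate taken from AMC fluorescence (ex 355/em 460 nm) at 37 °C. Percent inhibition calculated against basal activity.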

[5] = Drug level in blood of Sprague-Dawley rat at 1 mg/kg, po after 6 hrs in absence of glucuronidase; type: ADME, organism-based; design: dose 1 mg/kg, route oral; conditions: read-out: Drug uptake; method in brief: as §1
Rattus norvegicus [6] = species on record: Rattus norvegicus; assay: animal or person; conditions: Sprague-Dawley, Plasma, po, 10 h, read-out: Inhibition
[7] = Oral bioavailability in Sprague-Dawley rat at 10 mg/5 ml/kg, po; type: ADME, organism-based; conditions: in vivo, 10 mg/kg
Method in brief: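 Male SD rats, 5–7 weeks old, fasted 24 h. Oral dose 10 mg/5 mL/kg in 0.5% methylcellulose compared with iv bolus of 0.3 mg/2 mL/kg in saline via jugular vein. Plasma sampled from 0 to 24 h and measured by LC/MS/MS. F calculated from dose-normalised AUC ratio, po over iv.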

[8] = target: Dipeptidyl peptidase 4 (Rattus norvegicus) (UniProt P14740); assay: Inhibition of DPP4 in rat liver microsomes in presence of UDPGA; conditions: Microsome
[9] = Oral bioavailability in Sprague-Dawley rat at 1 mg/5 ml/kg, po; type: ADME, organism-based; conditions: in vivo, 1 mg/kg
Method in brief: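 Male SD rats, 5–7 weeks old, fasted 24 h, n = 3 per route. Oral dose 1 mg/5 mL/kg in 0.5% methylcellulose. Slow iv bolus of 0.3 mg/2 mL/kg in saline via jugular vein. Jugular blood sampled from 0 to 24 h; plasma analysed by LC/MS/MS. F = (AUCpo/Dpo)/(AUCiv/Div) × 100.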

Rattus norvegicus [10] = assay: Effect on plasma glucose level in orally dosed Sprague-Dawley rat by OGTT assay; type: functional, organism-based
Method in brief: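 Male SD rats (400–460 g) fasted at least 20 h. Vehicle (0.5% methylcellulose) or drug at 0.01, 0.03 or 0.1 mg/kg given po at −30 min, then oral glucose 1 g/kg at 0 min. Tail blood taken at −5, 5, 10, 15, 30, 60 and 120 min. Plasma glucose read by glucose oxidase–peroxidase dye method. Mean ± SE, n = 8; Student's t-test vs vehicle.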

Dipeptidyl peptidase 4 (Rattus norvegicus), sequence (P14740 whole entry, looked up): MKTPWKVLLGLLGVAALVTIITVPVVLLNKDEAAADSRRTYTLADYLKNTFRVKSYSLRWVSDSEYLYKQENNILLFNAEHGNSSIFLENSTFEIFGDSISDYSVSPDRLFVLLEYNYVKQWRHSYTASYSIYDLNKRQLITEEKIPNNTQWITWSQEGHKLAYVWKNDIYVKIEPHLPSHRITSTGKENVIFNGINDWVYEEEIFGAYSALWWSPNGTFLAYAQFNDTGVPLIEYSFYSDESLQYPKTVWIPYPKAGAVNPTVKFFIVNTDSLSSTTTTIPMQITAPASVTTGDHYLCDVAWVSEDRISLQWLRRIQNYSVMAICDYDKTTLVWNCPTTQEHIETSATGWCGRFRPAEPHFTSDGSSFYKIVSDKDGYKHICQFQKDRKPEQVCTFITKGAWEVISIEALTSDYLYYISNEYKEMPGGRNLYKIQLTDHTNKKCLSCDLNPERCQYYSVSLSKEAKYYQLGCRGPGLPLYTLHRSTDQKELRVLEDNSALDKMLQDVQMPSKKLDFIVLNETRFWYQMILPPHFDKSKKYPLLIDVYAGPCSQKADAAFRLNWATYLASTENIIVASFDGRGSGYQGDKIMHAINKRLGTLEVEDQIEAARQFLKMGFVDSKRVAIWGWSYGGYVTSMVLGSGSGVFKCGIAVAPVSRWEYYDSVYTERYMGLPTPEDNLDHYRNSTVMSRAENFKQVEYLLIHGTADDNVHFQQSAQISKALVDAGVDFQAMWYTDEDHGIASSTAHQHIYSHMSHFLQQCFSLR

| Structure (SMILES) | half-life [3] | inhibition in vivo at 1 mg/kg (Rattus norvegicus [4]) | also measured |
| --- | --- | --- | --- |
| Cc1cc(C)c([C@@H]2CN[C@H](C(=O)N3CCC[C@H]3C#N)C2)c(C)c1O | 40 h | 39% | concentration at 0.25 h [1]: 9.7 ng/mL; concentration at 2 h [2]: 0.65 ng/mL; concentration at 6 h [5]: 0.95 ng/mL |
| N#C[C@@H]1CCCN1C(=O)[C@@H]1C[C@H](c2ccc(O)cc2)CN1 | 21 h | 85% | – |
| N#C[C@@H]1CCCN1C(=O)[C@@H]1C[C@H](c2ccccc2)CN1 | – | 60% | – |
| C=C(C)C[C@@H]1CN[C@H](C(=O)N2CCC[C@H]2C#N)C1 | – | 27% | – |
| N#C[C@@H]1CCCN1C(=O)[C@@H]1CCCN1 | – | 20% | – |
| N#C[C@@H]1CCCN1C(=O)[C@@H]1C[C@H](c2ccccc2O)CN1 | 3.2 h | 43% | – |
| COc1cc(O)cc(C)c1[C@@H]1CN[C@H](C(=O)N2CCC[C@H]2C#N)C1 | 49 h | 90% | concentration at 0.25 h [1]: 0.49 ng/mL; inhibition in vivo at 1 mg/kg (Rattus norvegicus [6]): 73%; bioavailability [7]: 0.1%; Activity [8]: Active |
| COc1cc(O)cc(OC)c1[C@@H]1CN[C@H](C(=O)N2CCC[C@H]2C#N)C1 | 59 h | 81% | inhibition in vivo at 1 mg/kg (Rattus norvegicus [6]): 66% |
| N#C[C@@H]1CCCN1C(=O)[C@@H]1C[C@H](C2CCCCC2)CN1 | – | 38% | – |
| CCc1cc(O)cc(C)c1[C@@H]1CN[C@H](C(=O)N2CCC[C@H]2C#N)C1 | 39 h | 86% | – |
| Cc1cccc(C)c1[C@@H]1CN[C@H](C(=O)N2CCC[C@H]2C#N)C1 | – | 91% | – |
| CC(C)C[C@@H]1CN[C@H](C(=O)N2CCC[C@H]2C#N)C1 | – | 40% | – |
| Cc1cc(O)cc(C)c1[C@@H]1CN[C@H](C(=O)N2CCC[C@H]2C#N)C1 | 31 h | 88% | inhibition in vivo at 1 mg/kg (Rattus norvegicus [6]): 57%; bioavailability [9]: 3% |
| COc1c(O)ccc(C)c1[C@@H]1CN[C@H](C(=O)N2CCC[C@H]2C#N)C1 | – | 94% | inhibition in vivo at 1 mg/kg (Rattus norvegicus [6]): 86%; bioavailability [9]: 2% |
| N#C[C@@H]1CCCN1C(=O)[C@@H]1C[C@@H](c2ccccc2)CN1 | – | 17% | – |
| Cc1ccc(O)c(C)c1[C@@H]1CN[C@H](C(=O)N2CCC[C@H]2C#N)C1 | 65 h | 95% | inhibition in vivo at 1 mg/kg (Rattus norvegicus [6]): 83%; Activity (Rattus norvegicus [10]): Dose-dependent effect |
| CCC[C@@H]1CN[C@H](C(=O)N2CCC[C@H]2C#N)C1 | – | 50% | – |
| N#C[C@@H]1CCCN1C(=O)[C@@H]1C[C@H](C2C3CC4CC(C3)CC2C4)CN1 (stereo not given in full) | – | 47% | – |
| C=CC[C@@H]1CN[C@H](C(=O)N2CCC[C@H]2C#N)C1 | – | 38% | – |
| N#C[C@@H]1CCCN1C(=O)[C@@H]1C[C@H](c2cccc(O)c2)CN1 | 20 h | 77% | – |
| CCOc1cc(O)cc(OCC)c1[C@@H]1CN[C@H](C(=O)N2CCC[C@H]2C#N)C1 | – | 79% | inhibition in vivo at 1 mg/kg (Rattus norvegicus [6]): 50% |
